Results as given in ChEMBL document CHEMBL2440074, “An epoxyisoprostane is a major regulator of endothelial cell function” (J Med Chem, 2013).
The source made the active and inactive calls. The rule behind the calls is not given here.

Experiments:
Type in all cases: functional
[1] = organism: Homo sapiens; test: Induction of HSP1A1 expression in HAEC at 3 uM after 4 hrs by qPCR analysis
[2] = organism: Homo sapiens; test: Induction of ATF-3 expression in HAEC at 3 uM after 4 hrs by qPCR analysis
In short: (§1)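 Cultured HAECs, switched overnight to M199/10% FBS, exposed for 4 h to 3 μM lipid in M199 with 1% FBS, duplicate/replicate wells. Cells scraped, mRNA quantified by qPCR with GAPDH normalization; fold change of treated over untreated cells.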

[3] = organism: Homo sapiens; test: Induction of IL-8 expression in HAEC at 3 uM after 4 hrs by qPCR analysis; in short: as §1
[4] = organism: Homo sapiens; test: Induction of HO-1 expression in HAEC at 3 uM after 4 hrs by qPCR analysis; in short: as §1
[5] = organism: Homo sapiens; test: Induction of NfKB1A expression in HAEC at 6 uM after 4 hrs by microarray assay relative to control
In short: (§2)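 Microarray on RNA from duplicate HAEC wells given 3 μM EI4 or 6 μM PEIPC in M199 with 1% FBS for 4 h, or left untreated. Probes with detection p < 0.001 retained. Fold change is mean treated probe level over mean control probe level. Genes counted as regulated at ≥1.2-fold.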

[6] = organism: Homo sapiens; test: Induction of MCP1 expression in HAEC at 3 uM after 4 hrs by qPCR analysis; in short: as §1
[7] = organism: Homo sapiens; test: Induction of IL-6 expression in HAEC at 6 uM after 4 hrs by microarray assay relative to control; in short: as §2
[8] = organism: Homo sapiens; test: Induction of E-selectin expression in HAEC at 6 uM after 4 hrs by qPCR analysis relative to control
[9] = organism: Homo sapiens; test: Induction of MCP1 expression in HAEC at 6 uM after 4 hrs by microarray assay relative to control; in short: as §2
[10] = organism: Homo sapiens; test: Induction of IL-8 expression in HAEC at 6 uM after 4 hrs by microarray assay relative to control; in short: as §2
[11] = organism: Homo sapiens; test: Induction of ICAM-1 expression in HAEC at 6 uM after 4 hrs by microarray assay relative to control; in short: as §2
[12] = organism: Homo sapiens; test: Induction of RelB expression in HAEC at 6 uM after 4 hrs by microarray assay relative to control; in short: as §2
[13] = organism: Homo sapiens; test: Induction of CXCL1 expression in HAEC at 6 uM after 4 hrs by microarray assay relative to control; in short: as §2
[14] = organism: Homo sapiens; test: Induction of VCAM-1 expression in HAEC at 6 uM after 4 hrs by microarray assay relative to control; in short: as §2
[15] = organism: Homo sapiens; test: Induction of CXCL6 expression in HAEC at 6 uM after 4 hrs by microarray assay relative to control; in short: as §2
[16] = organism: Homo sapiens; test: Induction of IL-8 protein expression in HAEC at 0.75 to 1.5 uM after 4 hrs by ELISA
In short: (§3)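 HAECs kept overnight in M199 with 10% FBS, then left untreated or given increasing EI concentrations for 4 h in M199 with 1% FBS, triplicate wells. IL-8 and MCP-1 in the collected medium quantified by ELISA. Significance versus untreated control by Student t test.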

[17] = organism: Homo sapiens; test: Induction of CXCL1 expression in HAEC at 3 uM after 4 hrs by microarray assay relative to control; in short: as §2
[18] = organism: Homo sapiens; test: Inhibition of IL-1beta-induced ICAM-1 mRNA expression in HAEC at 3 uM treated 1 hr before IL-1beta stimulation measured after 4 hrs by qPCR analysis
In short: (§4)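 RNA measured by qPCR. HAECs preincubated 1 h with 3 μM EI4, then exposed 4 h to 20 ng/mL IL-1β with EI still present. Value reported as percent reduction of the IL-1β-induced fold change.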

[19] = organism: Homo sapiens; test: Inhibition of IL-1beta-induced VCAM-1 mRNA expression in HAEC at 3 uM treated 1 hr before IL-1beta stimulation measured after 4 hrs by qPCR analysis; in short: as §4
[20] = organism: Homo sapiens; test: Inhibition of IL-1beta-induced MCP-1 protein expression in HAEC at 3 uM co-treated with IL-1beta measured after 4 hrs by ELISA
In short: (§5)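 HAECs preincubated 1 h with 3 μM EI4, then given 20 ng/mL IL-1β plus EI for 4 h. MCP-1 in the medium measured by ELISA and compared with IL-1β alone; significance by p value.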

[21] = organism: Homo sapiens; test: Inhibition of IL-1beta-induced IL-6 mRNA expression in HAEC at 3 uM treated 1 hr before IL-1beta stimulation measured after 4 hrs by qPCR analysis; in short: as §4
[22] = organism: Homo sapiens; test: Induction of ICAM-1 expression in HAEC at 3 uM after 4 hrs by microarray assay relative to control; in short: as §2
[23] = organism: Homo sapiens; test: Induction of IL-6 expression in HAEC at 3 uM after 4 hrs by microarray assay relative to control; in short: as §2
[24] = organism: Homo sapiens; test: Induction of E-selectin expression in HAEC at 3 uM after 4 hrs by microarray assay relative to control; in short: as §2
[25] = organism: Homo sapiens; test: Induction of NfKB1A expression in HAEC at 3 uM after 4 hrs by microarray assay relative to control; in short: as §2
[26] = organism: Homo sapiens; test: Induction of MCP1 expression in HAEC at 3 uM after 4 hrs by microarray assay relative to control; in short: as §2
[27] = organism: Homo sapiens; test: Induction of RelB expression in HAEC at 3 uM after 4 hrs by microarray assay relative to control; in short: as §2
[28] = organism: Homo sapiens; test: Inhibition of IL-1beta-induced MCP-1 protein expression in HAEC at 3 uM treated 1 hr before IL-1beta stimulation measured after 4 hrs by ELISA; in short: as §5
[29] = Decrease of IL-8 protein expression in HAEC at 6 uM after 4 hrs by ELISA; details: Homo sapiens; in short: as §3
[30] = organism: Homo sapiens; test: Inhibition of IL-1beta-induced MCP-1 mRNA expression in HAEC at 3 uM treated 1 hr before IL-1beta stimulation measured after 4 hrs by qPCR analysis; in short: as §4
[31] = Decrease of MCP-1 protein expression in HAEC at 6 uM after 4 hrs by ELISA; details: Homo sapiens; in short: as §3
[32] = organism: Homo sapiens; test: Inhibition of IL-1beta-induced E-selectin mRNA expression in HAEC at 3 uM treated 1 hr before IL-1beta stimulation measured after 4 hrs by qPCR analysis; in short: as §4
[33] = organism: Homo sapiens; test: Inhibition of IL-1beta-induced CXCL6 mRNA expression in HAEC at 3 uM treated 1 hr before IL-1beta stimulation measured after 4 hrs by qPCR analysis; in short: as §4
[34] = organism: Homo sapiens; test: Inhibition of IL-1beta-induced CXCL1 mRNA expression in HAEC at 3 uM treated 1 hr before IL-1beta stimulation measured after 4 hrs by qPCR analysis; in short: as §4
[35] = organism: Homo sapiens; test: Induction of IL-8 expression in HAEC at 3 uM after 4 hrs by microarray assay relative to control; in short: as §2
[36] = organism: Homo sapiens; test: Induction of VCAM-1 expression in HAEC at 3 uM after 4 hrs by microarray assay relative to control; in short: as §2
[37] = organism: Homo sapiens; test: Induction of CXCL6 expression in HAEC at 3 uM after 4 hrs by microarray assay relative to control; in short: as §2

Q: For `CCCCC/C=C\C[C@@H]1/C(=C\C2O[C@@H]2CCCC(=O)O)C(=O)CC1O` (single isomer, unassigned), which Activity [1] is on record?
A: Active

Q: What about the Activity [2] of the same molecule?
A: Active

Q: And the Activity [3]?
A: Active

Q: And the Activity [4]?
A: Active

Q: What does the source list for `CCCCC/C=C\CC1/C(=C\C2OC2CCCC(=O)OC(COC(=O)CCCCCCCCCCCCCCC)COP(=O)([O-])OCC[N+](C)(C)C)C(=O)CC1O` (stereo not drawn)?
A: fold change (FC) [5]: 4; Activity [6]: Active; fold change (FC) [7]: 2.2; fold change (FC) [8]: 2.38; fold change (FC) [9]: 13; Activity [2]: Active; fold change (FC) [10]: 17; Activity [4]: Active; fold change (FC) [11]: 2.3; fold change (FC) [12]: 4.2; fold change (FC) [13]: 4.8; fold change (FC) [14]: 1.2; fold change (FC) [15]: 1.4

Q: With `CCCCC/C=C\C[C@H]1/C(=C\[C@@H]2O[C@H]2CCCC(=O)O)C(=O)C[C@H]1O` as the molecule, how does the Activity [1] read?
A: Active

Q: And the Activity [2]?
A: Active

Q: And the Activity [3]?
A: Active

Q: And the Activity [4]?
A: Active

Q: For `CCCCC/C=C\C[C@@H]1/C(=C\[C@H]2O[C@@H]2CCCC(=O)O)C(=O)C[C@H]1O`, which Activity [16] is on record?
A: Active

Q: What about the Activity [1] of the same molecule?
A: Active

Q: And the Activity [6]?
A: Active

Q: What about the fold change (FC) [17] of the same molecule?
A: 1.3

Q: What about the inhibition [18] of the same molecule?
A: 52.3%

Q: What about the inhibition [19] of the same molecule?
A: 92.1%

Q: And the inhibition [20]?
A: Active

Q: What about the inhibition [21] of the same molecule?
A: 76%

Q: And the fold change (FC) [22]?
A: 0.75

Q: And the fold change (FC) [23]?
A: 0.6

Q: What about the fold change (FC) [24] of the same molecule?
A: 0.21

Q: And the fold change (FC) [25]?
A: 0.79

Q: What about the fold change (FC) [26] of the same molecule?
A: 0.2

Q: What about the fold change (FC) [27] of the same molecule?
A: 0.8

Q: And the inhibition [28]?
A: Active

Q: What about the Activity [2] of the same molecule?
A: Active

Q: And the Activity [3]?
A: Active

Q: What about the Activity [29] of the same molecule?
A: Active

Q: And the inhibition [30]?
A: 79.6%

Q: What about the Activity [4] of the same molecule?
A: Active

Q: What about the Activity [31] of the same molecule?
A: Active

Q: And the inhibition [32]?
A: 69.5%

Q: What about the inhibition [33] of the same molecule?
A: 87.6%

Q: What about the inhibition [34] of the same molecule?
A: 53.4%

Q: And the fold change (FC) [35]?
A: 3

Q: What about the fold change (FC) [36] of the same molecule?
A: 0.27

Q: What about the fold change (FC) [37] of the same molecule?
A: 0.59

Q: Which Activity [1] does the source give for `CCCCC/C=C\C[C@H]1/C(=C\[C@@H]2O[C@H]2CCCC(=O)O)C(=O)C[C@@H]1O` here?
A: Active

Q: And the Activity [6]?
A: Active

Q: What about the Activity [2] of the same molecule?
A: Active

Q: What about the Activity [3] of the same molecule?
A: Active

Q: What about the Activity [4] of the same molecule?
A: Active
